Assay [1] concerns the target LDV peptide-RSA conjugate (human). Nature of the assay: cell adhesion assay.
In the next assay the test system is A375 melanoma cells. It is filed as cell-based, human. Conditions: 5 ug/ml peptide, no activation, Figs. 2 and 3. The method in brief:
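Surfaces coated at 5 ug/ml with plasma fibronectin or with synthetic peptides, each carrying an NH2-terminal cysteine on a gly-gly-gly tail and conjugated to SMCC-derivatized RSA. Human melanoma A375 cells were left to adhere for 1 h. Nonadherent cells were washed off. Adherent monolayers were photographed under phase contrast on an inverted microscope to judge adhesion and spreading.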

The next assay addresses alpha 4 beta 1 integrin (human (endogenous in Jurkat, Ramos, …, UniProt P13612;P05556)). Put plainly: cell adhesion assay.

Where only a bound is given, the exact number is not on record here.

As for “alpha 4 beta 1 integrin (from UniProt P13612;P05556) (receptor)”, in assay [1], the molar concentration of peptide conjugate required for 50% adhesion was > 2000.
Consider rsa-EILDVPST, for which the “adhesion of A375 melanoma cells to coated surface, in words” value in the assay on A375 melanoma cells is “able to support the adhesion”.
Molecule GPEILDVPST [GPEILDVPST peptide] yielded an IC50 with alpha 4 beta 1 integrin of 450 µM.
Same read-out and setting: with LHGPEILDVPST [B12 peptide] the figure was 400 µM.
For the molecule DELPQLVTLPHPN [A13 peptide], in the assay with alpha 4 beta 1 integrin, the IC50 was > 1000 µM.
Take EILDV [EILDV peptide]: in the assay with alpha 4 beta 1 integrin, the IC50 was 660 µM.

A word on the IC50: it is the midpoint of a concentration-inhibition curve. A lower IC50 goes with greater potency.

The values above are taken from paper PMC2289302 (The Journal of Cell Biology, 1992).
